Among the data in ChEMBL document CHEMBL1144630, “Indole derivatives as potent inhibitors of 5-lipoxygenase: design, synthesis, biological evaluation, and molecular modeling” (Bioorg Med Chem Lett, 2007) are inhibition and IC50 values, retold here.

The target in assay [1] is T1, Polyunsaturated fatty acid 5-lipoxygenase (Rattus norvegicus) (UniProt P12527).
T1 sequence (whole entry): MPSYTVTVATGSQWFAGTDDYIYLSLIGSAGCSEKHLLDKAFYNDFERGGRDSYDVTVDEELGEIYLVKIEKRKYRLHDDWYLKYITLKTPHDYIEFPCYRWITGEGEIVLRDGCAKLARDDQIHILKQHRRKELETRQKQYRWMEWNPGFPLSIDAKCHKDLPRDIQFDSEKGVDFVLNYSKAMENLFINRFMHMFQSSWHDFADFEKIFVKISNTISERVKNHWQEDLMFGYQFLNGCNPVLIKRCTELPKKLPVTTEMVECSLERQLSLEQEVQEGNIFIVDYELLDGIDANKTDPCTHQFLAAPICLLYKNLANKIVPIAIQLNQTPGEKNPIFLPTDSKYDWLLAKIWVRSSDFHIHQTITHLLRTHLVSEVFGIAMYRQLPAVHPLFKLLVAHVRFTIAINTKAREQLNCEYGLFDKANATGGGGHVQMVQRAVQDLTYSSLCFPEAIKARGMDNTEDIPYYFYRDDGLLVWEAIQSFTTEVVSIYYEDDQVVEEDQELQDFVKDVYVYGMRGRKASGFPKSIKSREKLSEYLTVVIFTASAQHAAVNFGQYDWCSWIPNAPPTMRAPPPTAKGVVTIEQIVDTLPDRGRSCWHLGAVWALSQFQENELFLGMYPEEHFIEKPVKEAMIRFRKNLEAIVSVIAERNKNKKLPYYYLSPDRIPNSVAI
As to conditions: at 5 µM.

In assay [2] the target is T2, Polyunsaturated fatty acid 5-lipoxygenase (Rattus norvegicus, UniProt P12527).
T2 sequence (P12527 whole entry): T1 sequence (whole entry)
As to the kind of experiment: Inhibition of 5-LOX in rat peritoneal leukocytes. It is filed as cell-based. The method in brief: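 Cell-based 5-LOX assay in rat peritoneal leukocytes, quantified with a commercial kit. Selected compounds went on to concentration–response testing to derive IC50. Values are means of three determinations, each within 10% of the mean.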

In assay [1], `COC1(c2cc(F)cc(OCCc3cn(Cc4ccccc4)c4ccccc34)c2)CCOCC1` returned an inhibition of 31.8%.
With `O=C(Cc1cn(C(=O)c2ccccc2)c2ccccc12)N1CCOCC1`, in assay [1], the inhibition stood at 21%.
The same measure, in the same setting: as for `O=C(Cc1cn(C(=O)c2ccc(Cl)cc2)c2ccccc12)N1CCOCC1`, the figure is 22.4%.
`O=C(CCc1cn(C(=O)c2ccc(Cl)cc2)c2ccccc12)N1CCOCC1`: the inhibition in assay [1] came out at 26%.
`O=C(CCc1cn(Cc2ccccc2)c2ccccc12)N1CCOCC1`: the inhibition in assay [1] was determined as 63.8%. In addition, in assay [2], the IC50 is 3170 nM.
`O=C(CCCc1cn(Cc2ccccc2)c2ccccc12)N1CCOCC1` had an inhibition in assay [1] of 25.8%. The same molecule registered an IC50 in assay [2] of 74000 nM.
As to `Cc1[nH]c2ccc(Cl)cc2c1CCCC(=O)N1CCOCC1`, in assay [1], the inhibition came to 71.3%. The molecule further had an IC50 in assay [2] of 1330 nM.
`O=C(CCc1cn(C(=O)c2ccccc2)c2ccccc12)N1CCOCC1` had an inhibition in assay [1] of 23.4%.
Consider `O=C(Cc1c[nH]c2ccccc12)N1CCOCC1`, for which the inhibition in assay [1] came to 15.9%.
In turn, `O=C(CCc1c[nH]c2ccccc12)N1CCOCC1` had an inhibition in assay [1] of 33%.
`COc1ccc2[nH]c(C)c(CCCC(=O)N3CCOCC3)c2c1` yielded an inhibition in assay [1] of 72.9%. The molecule also had a 50% inhibitory concentration (IC50) in assay [2] of 3160 nM.
As for `COc1ccc2[nH]c(C)c(CCCC(=O)N3CCN(C(=O)OC(C)(C)C)CC3)c2c1`, the inhibition in assay [1] amounted to 71.2%.
As to `COc1ccc2c(c1)c(CCCC(=O)N1CCOCC1)c(C)n2C(=O)c1ccc(Cl)cc1`, the inhibition in assay [1] amounted to 70.2%. This molecule registered a half-maximal inhibitory concentration (IC50) in assay [2] of 2250 nM.
In turn, `Cc1c(CCCC(=O)N2CCOCC2)c2cc(Cl)ccc2n1Cc1ccc(Cl)cc1` displayed an inhibition in assay [1] of 37.9%.
In assay [1], `O=C(Cc1cn(Cc2ccc(Cl)c(Cl)c2)c2ccccc12)N1CCOCC1` came in with an inhibition of 81.9%. Also, half-maximal inhibition in assay [2] (IC50) required 870 nM.
In turn, `Cc1c(CCCC(=O)N2CCOCC2)c2cc(Cl)ccc2n1Cc1ccccc1` returned an inhibition in assay [1] of 80.2%. Besides, half-maximal inhibition in assay [2] (IC50) required 950 nM.
The molecule `Cc1ccc(Cn2cc(CCC(=O)N3CCOCC3)c3ccccc32)cc1` gave an inhibition in assay [1] of 55.2%.
In assay [1], `CC(C)(C)OC(=O)N1CCN(C(=O)CCCc2c[nH]c3ccccc23)CC1` registered an inhibition of 84.1%. This molecule also gave an IC50 in assay [2] of 740 nM.
For `Cc1ccc(Cn2cc(CCCC(=O)N3CCOCC3)c3ccccc32)cc1`, in assay [1], the inhibition amounted to 33.9%.
With `COc1ccc2c(c1)c(CCCC(=O)N1CCN(C(=O)OC(C)(C)C)CC1)c(C)n2Cc1ccccc1`, in assay [1], the inhibition worked out at 51.5%.
In the case of `O=C(CCCc1c[nH]c2ccccc12)N1CCOCC1`, in assay [1], the inhibition is 62.3%. In assay [2], inhibition was half-maximal at 2060 nM (IC50).
As to `CC(C)(C)OC(=O)N1CCN(C(=O)CCCc2cn(Cc3ccccc3)c3ccccc23)CC1`, the inhibition in assay [1] turned out to be 38.2%.
Molecule `O=C(CCCc1cn(Cc2ccccc2)c2ccccc12)N1CCNCC1` had an inhibition in assay [1] of 95.4%. The molecule also registered an IC50 in assay [2] of 850 nM.
In turn, `O=C(CCc1cn(Cc2ccc(Cl)c(Cl)c2)c2ccccc12)N1CCOCC1` registered an inhibition in assay [1] of 38.5%.
In the case of `O=C(CCCc1cn(Cc2ccc(Cl)c(Cl)c2)c2ccccc12)N1CCOCC1`, the inhibition in assay [1] stood at 26.7%.
The molecule `COc1ccc2c(c1)c(CCCC(=O)N1CCOCC1)c(C)n2Cc1ccc(C)cc1` displayed an inhibition in assay [1] of 26.4%.
For the molecule `CS(=O)(=O)N1CCN(C(=O)CCCc2cn(Cc3ccccc3)c3ccccc23)CC1`, the inhibition in assay [1] was determined as 23.9%.
For `Cc1ccc(Cn2cc(CC(=O)N3CCOCC3)c3ccccc32)cc1`, the inhibition in assay [1] worked out at 34.6%.
In assay [1], `c1ccc(Cn2cc(CCCCN3CCOCC3)c3ccccc32)cc1` showed an inhibition of 41.6%.
Same read-out and setting: as for `COc1ccc2c(c1)c(CCCC(=O)N1CCNCC1)c(C)n2Cc1ccccc1`, the figure is 64.6%.
The molecule `COc1ccc2c(c1)c(CCCOc1cc(F)cc(C3(OC)CCOCC3)c1)c(C)n2Cc1ccccc1` returned an inhibition in assay [1] of 46.5%.
Molecule `COC1(c2cc(F)cc(OCCc3c[nH]c4ccccc34)c2)CCOCC1` registered an inhibition in assay [1] of 64.2%. In assay [2], this molecule showed a half-inhibitory concentration (IC50) of 2380 nM.
For `COc1ccc2c(c1)c(CCCC(=O)N1CCOCC1)c(C)n2Cc1ccccc1`, the inhibition in assay [1] worked out at 54.2%.
Regarding `O=C(Cc1cn(Cc2ccccc2)c2ccccc12)N1CCOCC1`, the inhibition in assay [1] was found to be 41.4%.
Molecule `O=C(CCCc1cn(C(=O)c2ccc(Cl)cc2)c2ccccc12)N1CCOCC1` registered an inhibition in assay [1] of 32.4%.
Consider `CC(c1cc2ccccc2s1)N(O)C(N)=O` (stereo not drawn), for which, in assay [1], the inhibition was 86.9%.
In turn, `O=C(CCCc1cn(C(=O)c2ccccc2)c2ccccc12)N1CCOCC1` registered an inhibition in assay [1] of 58.2%.

For orientation: inhibition means the share of the control response that was lost under treatment. Lower therefore signals little suppression. The term IC50 denotes the concentration needed to halve the response being measured.
